High-throughput results (PubChem)
PDI turbidity – PDI (human) enzyme inhibition; inhibition, % at 10 µM; PDI insulin aggregation turbidity, A650, 90 min; actives 0.052% (n = 350,000); AID 588391; P07237;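 active means mean inhibition across replicates of 30% or more, whatever share of single replicates reach that level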
Target sequence (P07237 whole entry, looked up): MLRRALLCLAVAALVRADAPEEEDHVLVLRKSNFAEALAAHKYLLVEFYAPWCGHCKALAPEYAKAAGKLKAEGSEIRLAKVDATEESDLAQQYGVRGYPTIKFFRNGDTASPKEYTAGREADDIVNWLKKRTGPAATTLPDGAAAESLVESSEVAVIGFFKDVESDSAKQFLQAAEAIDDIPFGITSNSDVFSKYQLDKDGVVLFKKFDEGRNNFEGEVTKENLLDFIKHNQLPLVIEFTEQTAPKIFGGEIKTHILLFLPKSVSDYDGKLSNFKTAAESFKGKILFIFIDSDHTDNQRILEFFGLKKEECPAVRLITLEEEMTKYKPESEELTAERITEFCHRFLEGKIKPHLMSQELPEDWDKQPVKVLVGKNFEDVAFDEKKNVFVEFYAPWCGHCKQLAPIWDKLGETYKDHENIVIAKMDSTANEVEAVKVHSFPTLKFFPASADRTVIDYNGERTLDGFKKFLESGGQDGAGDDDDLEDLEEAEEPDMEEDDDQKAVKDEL
DENV2 CPE – inhibitors of DENV2 cytopathic effect; DENV2-infected cells, cytopathic effect rescue, plate reader; CPE inhibition, % at 9.99 µM; actives 1.7% (n = 350,000); AID 651640; in the data active means CPE inhibition above about 20%, passing the limit was not always enough; tested in BHK-21 cells;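 further: 0% = median of neutral control wells and 100% = median of positive control wells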
Cneo AK release – causes C. neoformans cell lysis; adenylate kinase release luminescence, 4 h; normalised: neutral wells 0, clomiphene wells 100; lysis activity, % at 15 µM; actives 0.2% (n = 360,000); AID 651654;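 active means mean lysis activity across replicates of at least 80%, whatever share of replicates individually reach that level; inactive means mean lysis activity below 80%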
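Material: C. neoformans cells | Amount: Yeast cell density of 5 × 10^6 cells/mL | Medium: Fresh YPD growth medium | Dosing: Single dose | Times: Static 4 h at 37 °C with compound, 1 h detection | Detection: AK luminescence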
C2C12 statin – protects C2C12 myotubes from simvastatin toxicity. ATP luminescence, 48 h; scaled: DMSO 0, geranylgeraniol control 100. rescue of ATP level, % at 7.49 µM. actives 0.78% (n = 330,000). AID 602340;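 active means mean ATP rescue above about 67%, or every replicate alone reaching that limit, limit read from the data, passing the limit was not always enough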;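 further: myotubes were challenged with 10 µM simvastatin during compound exposure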
ERp5 block – ERp5 (human) disulfide isomerase inhibition; Q15084; ERp5 insulin aggregation, absorbance 650 nm, 90 min; inhibition, % at 9.99 µM; actives 0.05% (n = 350,000); AID 651711;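 active means mean replicate inhibition above about 25%, with every replicate also reaching it, limit read from the data, passing the limit was not always enough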
F508del corr – CFTR F508del correction in bronchial cells. CFBE cells, YFP halide quenching; stimulated with forskolin plus potentiator P3; % fluorescence drop versus neutral controls. activity (quench increase), % at 7.58 µM. actives 0.36% (n = 350,000);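 active means mean added fluorescence quench of at least 8% versus neutral control, with both replicates also reaching 8%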;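 further: cells transiently co-express mutant CFTR-F508del with the halide-sensitive YFP; corrector assay measuring rescue of mutant channel to the surface after 24 h compound exposure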
Numbers without * were called inactive; ? = inconclusive; . = no result given; ! = repeats disagree. An excerpt weighted towards active compounds, which were near 2.3% of everything screened.

SMILES | PDI turbidity | DENV2 CPE | Cneo AK release | C2C12 statin | ERp5 block | F508del corr
C[C@H]1CN([C@@H](C)CO)C(=O)c2cc(-c3ccccc3)cnc2O[C@@H]1CN(C)C(=O)Cc1ccccc1 | . | -2 | -4 | 41 | 14 | 1
C[C@H]1CN([C@@H](C)CO)S(=O)(=O)c2ccc(C#CC3CCCC3)cc2O[C@H]1CN(C)C | . | 32* | 1 | -48 | 2 | -2
CC(C)NC(=O)N(C)C[C@H]1OCCCC[C@@H](C)Oc2ccc(NC(=O)Nc3ccc4c(c3)OCO4)cc2C(=O)N([C@@H](C)CO)C[C@H]1C | . | -3 | 1 | . | 7 | -1
O=C(Nc1nnc(Cc2ccccc2F)s1)c1ccccc1Cl | 10 | 78* | -2 | 9 | -12 | 0
C/C=C/c1ccccc1[C@H]1[C@@H](C#N)N(C(=O)NC2CCCC2)[C@H]1CO | . | 60* | . | . | -2 | -4
C=C1CCN(c2ccc(C(=O)NCc3ccc(C)cc3)cc2[N+](=O)[O-])CC1 | -15 | 4 | 0 | 120* | -5 | -1
C=CC[C@@H](CC(=O)N(CCO)Cc1ccccc1)C(=O)N[C@H](COC(=O)[C@H](CC=C)CC(=O)OC(C)(C)C)Cc1c[nH]c2ccccc12 | 30 | 8 | 4 | 1 | 0 | 8.5*
N#C[C@H]1[C@@H](c2ccccc2-c2cccc(F)c2)[C@H](CO)N1C(=O)C1CCCC1 | . | -6 | . | . | 3 | 2
C[C@H](CO)N1C[C@H](C)[C@@H](CN(C)Cc2cccc3c2OCCCO3)OCc2cnnn2CCCC1=O | 3 | 0 | 5 | 1 | 4 | -6
Cc1noc(C)c1S(=O)(=O)Nc1ccc2c(c1)C(=O)N([C@H](C)CO)C[C@@H](C)[C@@H](CN(C)S(=O)(=O)c1ccc(Cl)cc1)OCCCC[C@H](C)O2 | . | 6 | 1 | 101* | 4 | 8
COc1ccc(NC(=O)Nc2ccc3c(c2)C(=O)N([C@H](C)CO)C[C@@H](C)[C@@H](CN(C)C(=O)C2CCCCC2)OCCCC[C@@H](C)O3)cc1 | . | -5 | 5 | 20 | -2 | -1
O=C(C[C@H]1CC[C@H](NC(=O)Nc2ccc(C(F)(F)F)cc2)[C@H](CO)O1)NCc1cccc(F)c1 | . | 8 | 91* | -1 | -2 | 4
Cc1ccc(S(=O)(=O)N(C)C[C@@H]2OCCCC[C@H](C)Oc3ccc(NC(=O)Nc4ccc5c(c4)OCO5)cc3C(=O)N([C@@H](C)CO)C[C@H]2C)cc1 | . | 3 | -2 | . | 0 | -4
C=C1CCN(c2ccc(C(=O)NCc3ccc(OC)cc3)cc2[N+](=O)[O-])CC1 | 1 | ? | 1 | . | 1 | -1
Cc1ccc(S(=O)(=O)N[C@H](C(=O)OCC(=O)NC(=O)C2CCCCC2)C(C)C)cc1 | -4 | ? | 0 | -5 | 4 | 12*
COc1ccccc1-c1ccc([C@H]2[C@@H](CO)N(C(=O)C3CCCC3)[C@H]2C#N)cc1 | . | 36* | . | . | -2 | -2
COc1cc(/C=C2\SC(=S)N(NC(=O)c3ccncc3)C2=O)ccc1O | ? | 4 | . | . | 7 | 13*
COC(=O)c1ccc(C)c(NS(=O)(=O)c2ccc3c(c2)OCCO3)c1 | 1 | . | 1 | 92* | . | .
C[C@@H]1CN([C@@H](C)CO)C(=O)Cc2cc(NC(=O)Cn3cnnn3)ccc2O[C@@H]1CN(C)C(=O)Nc1ccc2c(c1)OCO2 | . | 23* | 1 | 11 | 4 | 1
C[C@H](CO)N1C[C@H](C)[C@H](CN(C)Cc2ccc(Oc3ccccc3)cc2)Oc2ncc(-c3cncnc3)cc2C1=O | . | -4 | 4 | -5 | -1 | -2
COC(=O)C1(C(=O)OC)NOC2C(=O)N(c3ccc(Cl)cc3Cl)C(=O)C21 (stereo not drawn) | 1 | . | 0 | 134* | . | .
CCCNC(=O)C[C@H]1C[C@H]2c3cc(NC(=O)c4cccnc4)ccc3O[C@H]2[C@H](CO)O1 | . | 10 | -1 | 1 | . | 3
COc1cccc(/C=N/Nc2nccnc2Cl)c1O | -5 | . | . | . | -1 | 3
Cc1ccc(C)c(C(Nc2ccccc2)c2ccc3ccc(C)nc3c2O)c1 (stereo not drawn) | . | 23* | . | . | -2 | 7
Cc1noc(C)c1S(=O)(=O)N(C)C[C@@H]1OCCCC[C@@H](C)Oc2ccc(NS(=O)(=O)c3ccc(Cl)cc3)cc2C(=O)N([C@H](C)CO)C[C@H]1C | . | 31* | -1 | . | 9 | -1
SMILES | PDI turbidity | DENV2 CPE | Cneo AK release | C2C12 statin | ERp5 block | F508del corr
COCCNC(=O)C(c1ccc(C)o1)N(Cc1ccc(F)cc1)C(=O)Cn1nnc2ccccc21 (stereo not drawn) | 7 | . | -3 | 18 | . | .
COc1ccc(CNc2nc3c(c(=O)n(Cc4ccc(Br)cc4)c(=O)n3C)n2C)cc1 | -6 | . | -12 | 98* | . | .
O=C(C1CCC1)N1CC2(C1)[C@H](c1ccccc1)[C@H](CO)N2CC1CCCC1 | . | -7 | . | . | 0 | -4
CCOc1ccc(CNC(=S)NCc2ccc(OCC)cc2)cc1 | -10 | 1 | . | . | -2 | -1
COc1ccc(/C=N/NC(=O)c2ccccc2O)cc1Cn1cc(Cl)cn1 | 3 | . | 0 | -5 | . | .
CCOC(=O)N1CCN(S(=O)(=O)c2cc(Br)cc3c2N(C(C)=O)C(C)C3)CC1 (stereo not drawn) | 4 | . | -2 | 19 | . | .
O=C(Cc1cccnc1)N[C@H]1CC[C@H](CCn2cc(Cc3ccccc3)nn2)O[C@@H]1CO | . | 77* | -2 | -6 | 0 | 3
C[C@H](CO)N1C[C@H](C)[C@@H](CN(C)C(=O)c2cccnc2)Oc2ncc(-c3ccc(C#N)cc3)cc2C1=O | . | 12 | 0 | -1 | 0 | -1
COc1ccccc1-c1ccc([C@H]2[C@@H](CO)N[C@@H]2CNC(=O)C2CCCC2)cc1 | . | 25* | . | . | 5 | -3
NC(=S)NN=Cc1nccc2c(N)cccc12 | 7 | 3 | -5 | -42 | -6 | 13*
Cc1cc(C)c(S(=O)(=O)N2CCN=C2c2ccccc2)cc1C | -2 | . | 1 | 99* | . | .
COc1cc2c(c(O)c1OC)C(=O)C(OC)CCC2 (stereo not drawn) | 29 | . | 1 | 89* | . | .
CO[C@@H]1CN(C)C(=O)c2ccc(NC(C)=O)cc2OC[C@@H](C)N(C(=O)Cc2cccnc2)C[C@H]1C | . | ? | 97* | 7 | -2 | -1
CCC(=O)N1C[C@H](O)COC[C@H]2O[C@H](CC(=O)NCc3cc(F)cc(F)c3)CC[C@@H]21 | . | 5 | 60 | 8 | -5 | 1
